# From PubChem BioAssay
# Shown are actives, neighbours in structure and some others; about 3.5% of the full set was active somewhere.
# MrgX1 antag = human MrgX1 receptor antagonism, primary screen; MRGX1-HEK293 calcium flux, Fluo-4, BAM8-22 antagonism; hits give low values; 310,000 compounds, 1.3% hits; B-score at 10 µM;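 active means calcium-response B-score plate-corrected more than 3 library SD below zero, starting fluorescence within 5 deviations, no agonist response on first addition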;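 further: peak minus trough fluorescence over baseline after final BAM8-22 challenge near maximal dose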
# Target sequence (Q96LB2 whole entry, looked up): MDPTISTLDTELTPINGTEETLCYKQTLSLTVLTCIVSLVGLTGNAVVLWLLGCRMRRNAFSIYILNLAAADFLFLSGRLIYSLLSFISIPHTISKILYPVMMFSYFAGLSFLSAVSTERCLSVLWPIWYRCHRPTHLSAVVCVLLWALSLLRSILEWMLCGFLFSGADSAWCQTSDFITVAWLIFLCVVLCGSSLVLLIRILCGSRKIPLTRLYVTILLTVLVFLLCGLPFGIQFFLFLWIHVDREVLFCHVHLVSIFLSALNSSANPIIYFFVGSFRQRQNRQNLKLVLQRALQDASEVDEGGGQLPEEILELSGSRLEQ
# MrgX1 PAM = allosterically activates human MrgX1 receptor signaling; Q96LB2; MrgX1-HEK293, Fluo-4 calcium flux, FDSS; hits give high values; B-score at 10 µM; 310,000 compounds, 0.63% hits;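 active means plate-corrected calcium response at least 3 library SD above typical, normal starting fluorescence, not activating the receptor alone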;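 further: compound read alongside a low EC10 to EC30 dose of BAM8-22 agonist; peak minus trough fluorescence over baseline measured at the second addition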
# RGS4 inh = inhibitors of human RGS4 | P49798 | HEK293 M3R/RGS4 inducible, Fluo-4 calcium flux; hits give high values; triggered by carbachol at its EC20 | B-score at 10 µM | 310,000 compounds, 0.45% hits;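 active means B-score, a plate-corrected calcium signal, over three deviations above library mean, with baseline fluorescence within five deviations of library mean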;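 further: RGS4 expression induced by doxycycline in cells with stable M3 receptor; B-score is computed from the integrated fluorescence ratio over baseline after carbachol; higher B-score means a larger calcium signal and so more RGS4 inhibition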
# MrgX1 ag = activates human MrgX1 receptor signaling; Q96LB2; 310,000 compounds, 0.44% hits; B-score at 10 µM; MrgX1-HEK293 cells, Fluo-4 calcium fluorescence, agonist mode; hits give high values;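 active means calcium response B-score plate-corrected fluorescence ratio at least 3 library SD, with starting fluorescence B-score inside 5 SD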
#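 Material: HEK293 cells stably expressing human MrgX1 receptor | Quantity: 15,000 cells per well | Times: Cells plated overnight, dye loaded 0.5 h 37 °C, 0.5 h room temperature | Measured by: Kinetic Fluo-4 NW fluorescence of intracellular calcium | Control set: Positive and negative controls per plate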
# RGS4 act = RGS4 potentiation or activation | B-score at 10 µM | 310,000 compounds, 0.92% hits | HEK293 M3R/inducible RGS4, carbachol calcium flux Fluo4; hits give low values | AID 463111;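 active means B-score of the integrated calcium signal more than 4 SD below the library mean, with starting fluorescence not abnormally high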;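 further: negative B-score means reduced calcium response which marks RGS4 activation or potentiation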
#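 Reagent: ECmax carbachol challenge; Test system: M3R-expressing HEK293 line, RGS4 induced by doxycycline; Schedule: overnight RGS4 induction, 30 min dye load 37 °C, 20 min compound RT; Detection: calcium dye Fluo4 fluorescence; Read-out: Agonist-evoked peak-minus-minimum fluorescence over baseline, integrated ratio, B score.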
# MrgX1 PAM conf = confirmation of human MrgX1 receptor positive allosteric modulators | 1,200 compounds, 13% hits | activation (ratio percentage), % at 10 µM | MrgX1-HEK293, Fluo-4 calcium fluorescence, FDSS | shares compounds with MrgX1 PAM;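 active means ratio at least 3 SD above the weak peptide control, stable starting fluorescence, no direct agonism earlier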;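 further: compound followed by low BAM8-22 agonist challenge near EC20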
# HEK293 Ca flux = activity in parental HEK293 cells lacking MrgX1; shares compounds with MrgX1 antag; AID 624111; Fluo-4 calcium fluorescence, FDSS; 4,000 compounds, 2% hits; fluorescence ratio F(max-min)/F0 at 10 µM;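 active means duplicate-averaged calcium fluorescence ratio at least three times the standard deviation of buffer wells, a nonspecific response in parental cells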
# HEK293 Ca counter = activity in parental HEK293 cells without MrgX1; 4,000 compounds, 0.4% hits; parental HEK293 calcium flux, Fluo-4 fluorescence ratio; hits give high values; fluorescence ratio F(max-min)/F0 at 10 µM; shares compounds with MrgX1 antag;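 active means calcium fluorescence ratio, averaged over duplicates, at least 3 SD of the buffer-well ratio, meaning a nonspecific response in receptor-free cells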;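 further: untransfected parental HEK293 lacking MrgX1 used as counterscreen for MrgX1 allosteric activators; fluorescence change taken during the second addition on a kinetic imager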
# HEK293 Ca cntr2 = activity in parental HEK293 cells lacking MrgX1 receptor. 4,000 compounds, 8.7% hits. Fluo-4 calcium fluorescence (FDSS); hits give high values. fluorescence ratio F(max-min)/F0 at 10 µM. shares compounds with MrgX1 antag. AID 624115;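 active means calcium fluorescence ratio at least three times the spread of buffer wells, meaning a non-specific response in parental cells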
# * = called active by the depositor; i = inactive; . = no result given.
SMILES,MrgX1 antag,MrgX1 PAM,RGS4 inh,MrgX1 ag,RGS4 act,MrgX1 PAM conf,HEK293 Ca flux,HEK293 Ca counter,HEK293 Ca cntr2
CCN1C(=O)CSC1=NC12CC3CC(CC(C3)C1)C2,i,i,i,i,i,.,.,.,.
CCCCOc1ccccc1NC(=O)CSc1nnnn1C(C)(C)C,i,22.1*,i,i,i,i,i,i,i
CC(=O)c1ccc(NC(=O)C(Cc2ccccc2)NC(=O)c2ccco2)cc1 (stereo not drawn),i,8.87*,i,i,i,i,i,i,i
Cc1cc(C)n2c(SCC(=O)Nc3ccc(F)cc3)nnc2n1,i,14.5*,i,i,i,i,i,i,i
CCOC(=O)C1CCN(c2cc(=O)n(Cc3ccc(F)cc3)c(=O)[nH]2)CC1,i,i,i,i,i,.,.,.,.
Cc1cccc(N2CCN(C(=O)c3cn4ccccc4n3)CC2C)c1 (stereo not drawn),i,i,i,i,i,.,.,.,.
O=C(NCC1CCCN1S(=O)(=O)c1cccs1)C(=O)Nc1ccccc1 (stereo not drawn),i,i,i,i,i,.,.,.,.
Cc1nccn1CCCNC(=O)CC1C(=O)NCCN1Cc1ccc(F)cc1Cl (stereo not drawn),i,i,i,i,i,.,.,.,.
NC(=O)C1(C(N)=O)OC1c1ccc(Cl)c(Cl)c1 (stereo not drawn),i,i,i,i,i,.,.,.,.
O=C(COc1ccccc1F)NC12CC3CC(CC(C3)C1)C2,i,6.55*,i,i,i,i,i,i,i
CN(Cc1cnccn1)Cc1nc(Cc2ccccc2F)no1,i,10.3*,i,i,i,i,i,i,i
CSC1=NSC2=NC(=O)/C(=C\c3cccs3)C(=N)N12,i,26.7*,i,i,i,14.8%*,i,i,i
COc1ccc([N+](=O)[O-])cc1N(CC(=O)NC1CCCCC1)S(C)(=O)=O,i,i,i,i,i,.,.,.,.
O=C(CSc1nnc(SCc2ccc(Cl)cc2)s1)N/N=C/c1ccccc1C(=O)O,i,i,i,i,i,.,.,.,.
COc1ccc(Cl)cc1NC(=O)CSc1nc(=O)n(CCN(C)C)c2c1CCCC2,i,i,i,i,i,.,.,.,.
CC(C)n1c(CN(C)Cc2ccccc2)nc2c1c(=O)n(C)c(=O)n2C,i,7.82*,i,i,i,13.0%*,i,i,i
CC12COC3(C(=O)Nc4ccc(F)cc4)CC1CCC32C (stereo not drawn),i,10.7*,i,i,i,i,i,i,i
Cc1nn(-c2ccccc2)c2c1C(c1ccc(Cl)cc1)N(c1ccccc1)C(=O)N2 (stereo not drawn),i,i,i,i,i,.,.,.,.
COc1cccc(CC(=O)Nc2ccccc2N2CCCC2)c1,i,9.44*,i,i,i,i,i,i,i
Cc1ccc(N=C2C(=O)Nc3ccc(Br)cc32)cc1,i,i,i,i,i,.,.,.,.
O=S(=O)(Nc1ncnc2c1oc1ccccc12)c1ccc(Cl)s1,i,19*,i,i,i,i,i,i,i
COc1ccc(N2CCN(C(=O)C3CCN(C(=O)c4cccc(Cl)c4)CC3)CC2)cc1,i,i,i,i,i,.,.,.,.
CC(=O)N1CCN(S(=O)(=O)c2cccc(C(=O)NNC(=O)COc3ccc(Cl)cc3C)c2)CC1,i,i,i,i,i,.,.,.,.
